# Laboratory results from ChEMBL document CHEMBL3526154, “Metabolism, pharmacokinetics, tissue distribution, and stability studies of the prodrug analog of an anti-hepatitis B virus dinucleoside phosphorothioate” (Drug Metab Dispos, 2012).
# Tests used:
# Details in all cases: in vivo; call rule not given here
# Rattus norvegicus [1] = assay: Drug recovery in female Sprague-Dawley rat at 10 mg/kg, po administered as single dose measured after 24 hrs by liquid scintillation counting analysis; type: ADME, organism-based; parameters: dose 10 mg/kg, route oral
# Summary of the method: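 Rats got a single i.v. bolus or oral gavage dose of [³⁵S]-prodrug at 5 ml/kg over a 24 h study. Radioactivity in blood, tissues, carcass, urine and feces measured by liquid scintillation counting. Total recovery given as % of administered dose at 24 h.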
# Lung [2] = assay: Drug uptake in Sprague-Dawley rat lung at 10 mg/kg, iv administered as bolus dose measured at 1 to 24 hrs post-dose by liquid scintillation counting analysis; type: ADME, organism-based; parameters: dose 10 mg/kg, route intravenous
# Summary of the method: (§1)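 [35S]-labelled prodrug given once to rats, iv bolus via tail vein (25% PEG 400/75% saline) or oral gavage (0.05 M citric acid buffer, pH 2.5), 5 ml/kg. Rats euthanised at 1, 4 or 24 h. Liver, lung, kidney, heart, brain, spleen, tail and retro-orbital plasma were collected. Samples were homogenised and solubilised, and radioactivity was counted by liquid scintillation. Values are µg-equivalent/ml or g and % of dose.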
# Rattus norvegicus [3] = assay: Tmax in male Sprague-Dawley rat at 10 mg/kg, po administered as single dose by liquid scintillation counting analysis; type: ADME, organism-based; parameters: dose 10 mg/kg, route oral
# Summary of the method: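 Radioactivity in plasma from rats given a single [35S]-labelled dose, iv (tail vein, 25% PEG 400/75% saline) or oral gavage (0.05 M citric acid, pH 2.5), sampled at 1, 4 and 24 h, measured by liquid scintillation as µg-Eq/ml. Elimination t1/2 and Tmax were derived by noncompartmental analysis with sparse sampling, from nine male and nine female rats.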
# [4] = Drug excretion in male Sprague-Dawley rat urine at 10 mg/kg, iv administered as bolus dose measured at 1 to 4 hrs post-dose by liquid scintillation counting analysis; type: ADME, organism-based; parameters: dose 10 mg/kg, route intravenous
# Summary of the method: (§2)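 Single [³⁵S]-prodrug dose to rats, i.v. tail-vein bolus (PEG 400/saline vehicle) or oral gavage (citric acid buffer pH 2.5), 5 ml/kg. Urine and feces collected ~1, 4 and 24 h postdose. Radioactivity counted by liquid scintillation and expressed as % of administered dose. Mean and S.D. from nine rats per sex.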
# Heart = assay: Drug uptake in Sprague-Dawley rat heart at 10 mg/kg, po administered as single dose measured at 1 to 24 hrs post-dose by liquid scintillation counting analysis; type: ADME, organism-based; parameters: dose 10 mg/kg, route oral
# Summary of the method: (§3)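 Single i.v. tail-vein bolus or oral gavage of [³⁵S]-prodrug to rats, 5 ml/kg. Euthanised by i.p. pentobarbital overdose at 1, 4 or 24 h. Retro-orbital blood collected; liver, lung, kidney, heart, brain and spleen frozen. Tissues homogenised, solubilised and counted by liquid scintillation. Radioactivity given as µg-Eq/g and % of dose.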
# [5] = Drug excretion in female Sprague-Dawley rat feces at 10 mg/kg, po administered as single dose measured at 4 to 24 hrs post-dose by liquid scintillation counting analysis; type: ADME, organism-based; parameters: dose 10 mg/kg, route oral; summary of the method: as §2
# Blood = assay: Drug uptake in Sprague-Dawley rat blood at 10 mg/kg, po administered as single dose measured at 4 hrs post-dose by liquid scintillation counting analysis; type: ADME, organism-based; parameters: dose 10 mg/kg, route oral; summary of the method: as §3
# Kidney [6] = assay: Drug uptake in Sprague-Dawley rat kidney at 10 mg/kg, iv administered as bolus dose measured at 1 to 24 hrs post-dose by liquid scintillation counting analysis; type: ADME, organism-based; parameters: dose 10 mg/kg, route intravenous; summary of the method: as §3
# [7] = Drug excretion in female Sprague-Dawley rat feces at 10 mg/kg, po administered as single dose measured at 0 to 1 hr post-dose by liquid scintillation counting analysis; type: ADME, organism-based; parameters: dose 10 mg/kg, route oral; summary of the method: as §2
# [8] = Drug excretion in female Sprague-Dawley rat urine at 10 mg/kg, po administered as single dose measured at 1 to 4 hrs post-dose by liquid scintillation counting analysis; type: ADME, organism-based; parameters: dose 10 mg/kg, route oral; summary of the method: as §2
# [9] = Drug excretion in male Sprague-Dawley rat urine at 10 mg/kg, po administered as single dose measured at 0 to 24 hrs post-dose by liquid scintillation counting analysis; type: ADME, organism-based; parameters: dose 10 mg/kg, route oral; summary of the method: as §2
# Lung [10] = assay: Drug uptake in Sprague-Dawley rat lung at 10 mg/kg, po administered as single dose measured at 4 hrs post-dose by liquid scintillation counting analysis; type: ADME, organism-based; parameters: dose 10 mg/kg, route oral; summary of the method: as §1
# [11] = Drug excretion in male Sprague-Dawley rat feces at 10 mg/kg, po administered as single dose measured at 0 to 24 hrs post-dose by liquid scintillation counting analysis; type: ADME, organism-based; parameters: dose 10 mg/kg, route oral; summary of the method: as §2
# Liver [12] = assay: Drug uptake in Sprague-Dawley rat liver at 10 mg/kg, iv administered as bolus dose measured at 1 to 24 hrs post-dose by liquid scintillation counting analysis; type: ADME, organism-based; parameters: dose 10 mg/kg, route intravenous; summary of the method: as §1
# Rattus norvegicus [13] = assay: Cmax in female Sprague-Dawley rat at 10 mg/kg, po administered as single dose by liquid scintillation counting analysis; type: ADME, organism-based; parameters: dose 10 mg/kg, route oral
# Summary of the method: (§4)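 Single dose of [³⁵S]-labelled prodrug to rats, i.v. tail-vein bolus in 25% PEG 400/75% saline or oral gavage in 0.05 M citric acid buffer pH 2.5, 5 ml/kg. Retro-orbital blood into EDTA at 1, 4 or 24 h; plasma by centrifugation. Radioactivity by liquid scintillation counting as µg-Eq/ml. Noncompartmental sparse-sampling analysis gives Cmax and AUC; nine rats per sex.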
# Spleen = assay: Drug uptake in Sprague-Dawley rat spleen at 10 mg/kg, po administered as single dose measured at 1 to 24 hrs post-dose by liquid scintillation counting analysis; type: ADME, organism-based; parameters: dose 10 mg/kg, route oral; summary of the method: as §1
# [14] = Drug excretion in female Sprague-Dawley rat urine at 10 mg/kg, iv administered as bolus dose measured at 0 to 1 hr post-dose by liquid scintillation counting analysis; type: ADME, organism-based; parameters: dose 10 mg/kg, route intravenous; summary of the method: as §2
# Brain = assay: Drug uptake in Sprague-Dawley rat brain at 10 mg/kg, iv administered as bolus dose measured at 1 to 24 hrs post-dose by liquid scintillation counting analysis; type: ADME, organism-based; parameters: dose 10 mg/kg, route intravenous; summary of the method: as §3
# Plasma = assay: Drug uptake in Sprague-Dawley rat plasma at 10 mg/kg, po administered as single dose measured at 4 hrs post-dose by liquid scintillation counting analysis; type: ADME, organism-based; parameters: dose 10 mg/kg, route oral; summary of the method: as §1
# Kidney [15] = assay: Drug uptake in Sprague-Dawley rat kidney at 10 mg/kg, po administered as single dose measured at 4 hrs post-dose by liquid scintillation counting analysis; type: ADME, organism-based; parameters: dose 10 mg/kg, route oral; summary of the method: as §1
# Liver [16] = assay: Drug uptake in Sprague-Dawley rat liver at 10 mg/kg, po administered as single dose measured at 4 hrs post-dose by liquid scintillation counting analysis; type: ADME, organism-based; parameters: dose 10 mg/kg, route oral; summary of the method: as §1
# [17] = Drug excretion in male Sprague-Dawley rat feces at 10 mg/kg, iv administered as bolus dose measured at 4 to 24 hrs post-dose by liquid scintillation counting analysis; type: ADME, organism-based; parameters: dose 10 mg/kg, route intravenous; summary of the method: as §2
# Rattus norvegicus [18] = assay: AUC in female Sprague-Dawley rat at 10 mg/kg, iv administered as bolus dose by liquid scintillation counting analysis; type: ADME, organism-based, Plasma; parameters: dose 10 mg/kg, route intravenous; summary of the method: as §4
# [19] = Drug excretion in female Sprague-Dawley rat feces at 10 mg/kg, po administered as single dose measured at 1 to 4 hrs post-dose by liquid scintillation counting analysis; type: ADME, organism-based; parameters: dose 10 mg/kg, route oral; summary of the method: as §2
# Rattus norvegicus [20] = assay: Cmax in male Sprague-Dawley rat at 10 mg/kg, po administered as single dose by liquid scintillation counting analysis; type: ADME, organism-based; parameters: dose 10 mg/kg, route oral; summary of the method: as §4
# [21] = Drug excretion in male Sprague-Dawley rat feces at 10 mg/kg, po administered as single dose measured at 0 to 1 hr post-dose by liquid scintillation counting analysis; type: ADME, organism-based; parameters: dose 10 mg/kg, route oral; summary of the method: as §2
# Rattus norvegicus [22] = assay: AUC in female Sprague-Dawley rat at 10 mg/kg, po administered as single dose by liquid scintillation counting analysis; type: ADME, organism-based, Plasma; parameters: dose 10 mg/kg, route oral; summary of the method: as §4
# Rattus norvegicus [23] = assay: AUC in male Sprague-Dawley rat at 10 mg/kg, po administered as single dose by liquid scintillation counting analysis; type: ADME, organism-based, Plasma; parameters: dose 10 mg/kg, route oral; summary of the method: as §4
structure (smiles),measurement,setting,value
CO[C@@H]1[C@H](OP(=O)(OC[C@H]2O[C@@H](n3cnc4c(N)ncnc43)C[C@@H]2O)[35S]COC(=O)OC(C)C)[C@@H](CO)O[C@H]1n1ccc(=O)[nH]c1=O (stereo partly drawn),Drug recovery,Rattus norvegicus [1],80.4%
same,Drug uptake,Lung [2],Active
same,Tmax,Rattus norvegicus [3],4 h
same,Drug excretion,[4],11.33%
same,Drug uptake,Heart,<= 0.5%
same,Drug excretion,[5],2.68%
same,Drug uptake,Blood,Active
same,Drug uptake,Kidney [6],Active
same,Drug excretion,[7],0.02%
same,Drug excretion,[8],2.04%
same,Drug excretion,[9],34.59%
same,Drug uptake,Lung [10],Active
same,Drug excretion,[11],35.71%
same,Drug uptake,Liver [12],Active
same,Cmax,Rattus norvegicus [13],2.5 ugequiv/ml
same,Drug uptake,Spleen,<= 0.5%
same,Drug excretion,[14],15.81%
same,Drug uptake,Brain,<= 0.5%
same,Drug uptake,Plasma,Active
same,Drug uptake,Kidney [15],Active
same,Drug uptake,Liver [16],Active
same,Drug excretion,[17],16.9%
same,AUC,Rattus norvegicus [18],35.21 ugequiv.h/ml
same,Drug excretion,[19],0.08%
same,Cmax,Rattus norvegicus [20],2.53 ugequiv/ml
same,Drug excretion,[21],0.01%
same,AUC,Rattus norvegicus [22],27.37 ugequiv.h/ml
same,AUC,Rattus norvegicus [23],26.86 ugequiv.h/ml
